Measured values as given in publication PMC11134322 (RSC Advances, 2024).

Experiments:
Format in all cases: cell-based
[1] = system: LPS-induced IL-6 release in RAW264.7 cells; assay: Inhibition of LPS-induced IL-6 production, ELISA; conditions: Mus musculus, RAW264.7, 24 h, read-out: IC50 IL-6
In short: (§1)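 Log-phase RAW264.7 cells, 4 × 10^5 cells per mL, were grown 24 h before dosing. They received test compound or indomethacin for 30 min, then LPS (0.5 mg L−1) for a further 24 h. IL-6 or TNF-α in the culture medium was measured by commercial ELISA, reading absorbance at 450 nm against a standard curve. IC50 came from dose–response experiments.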

[2] = system: LPS-induced TNF-α release in RAW264.7 cells; assay: Inhibition of LPS-induced TNF-α production, ELISA; conditions: Mus musculus, RAW264.7, 24 h, read-out: IC50 TNF-α
In short: as §1

RAW264.7 cells = assay: Cytotoxicity, CCK-8 assay; conditions: RAW264.7 cells, 24, 48 and 72 h; DEX 27.964 μM, 13b 12.326 μM, 13d 23.684 μM
[3] = system: LPS-induced NO release in RAW264.7 cells; assay: Inhibition of LPS-induced NO release, Griess reagent test; conditions: Mus musculus, RAW264.7, 24 h, read-out: IC50 NO
In short: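 Log-phase RAW264.7 cells were seeded at 4 × 10^5 cells per mL in 96-well plates and grown 24 h. They were pretreated with test compound or indomethacin for 30 min, then stimulated with LPS (0.5 mg L−1) for 24 h more. NO in the supernatant was measured by Griess method and quantified against an NaNO2 standard curve. IC50 came from dose–response experiments.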

What does the source list for `C[C@@H]1C[C@H]2[C@@H]3CCC4=CC(=O)C=C[C@]4(C)[C@@]3(F)[C@@H](O)C[C@]2(C)[C@@]1(O)C(=O)CO` [DEX, dexamethasone]?
IC50 [1]: 0.247 ± 0.073 µM; IC50 [2]: 27.8 ± 0.643 µM; cytotoxicity: cell activity / proliferation versus control (in words) (RAW264.7 cells): no discernible change in cell activity; IC50 [3]: 21.2 ± 0.517 µM
